What was measured:
[1] = target: T1, Androgen receptor (Homo sapiens, UniProt P10275); assay: biochemical
T1 sequence (P10275 whole entry): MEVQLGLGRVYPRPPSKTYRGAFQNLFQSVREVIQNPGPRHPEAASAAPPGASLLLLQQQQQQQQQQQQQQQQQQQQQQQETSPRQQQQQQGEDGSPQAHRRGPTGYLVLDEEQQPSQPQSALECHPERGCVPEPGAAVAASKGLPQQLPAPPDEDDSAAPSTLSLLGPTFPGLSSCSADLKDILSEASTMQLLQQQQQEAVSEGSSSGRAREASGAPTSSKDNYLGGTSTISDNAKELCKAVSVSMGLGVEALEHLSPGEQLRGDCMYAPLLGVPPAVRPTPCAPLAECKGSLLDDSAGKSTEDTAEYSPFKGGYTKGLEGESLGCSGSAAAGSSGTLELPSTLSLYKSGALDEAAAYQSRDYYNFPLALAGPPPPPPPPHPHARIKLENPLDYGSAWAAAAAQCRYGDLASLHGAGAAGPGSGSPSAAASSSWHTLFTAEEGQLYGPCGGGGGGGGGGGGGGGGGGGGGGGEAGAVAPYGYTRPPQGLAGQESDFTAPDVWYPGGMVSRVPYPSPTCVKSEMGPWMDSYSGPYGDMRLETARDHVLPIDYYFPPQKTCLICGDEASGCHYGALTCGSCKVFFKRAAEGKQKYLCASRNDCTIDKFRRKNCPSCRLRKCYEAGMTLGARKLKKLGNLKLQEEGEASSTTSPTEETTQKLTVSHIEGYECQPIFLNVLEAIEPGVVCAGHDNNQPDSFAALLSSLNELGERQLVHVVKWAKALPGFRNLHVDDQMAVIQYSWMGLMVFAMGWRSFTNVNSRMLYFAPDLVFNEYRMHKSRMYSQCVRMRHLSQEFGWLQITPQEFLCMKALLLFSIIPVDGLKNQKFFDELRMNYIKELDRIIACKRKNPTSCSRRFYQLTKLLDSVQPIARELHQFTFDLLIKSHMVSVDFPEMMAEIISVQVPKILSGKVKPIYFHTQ

[2] = target: T2, Glucocorticoid receptor (Homo sapiens, UniProt P04150)
T2 sequence (P04150 whole entry): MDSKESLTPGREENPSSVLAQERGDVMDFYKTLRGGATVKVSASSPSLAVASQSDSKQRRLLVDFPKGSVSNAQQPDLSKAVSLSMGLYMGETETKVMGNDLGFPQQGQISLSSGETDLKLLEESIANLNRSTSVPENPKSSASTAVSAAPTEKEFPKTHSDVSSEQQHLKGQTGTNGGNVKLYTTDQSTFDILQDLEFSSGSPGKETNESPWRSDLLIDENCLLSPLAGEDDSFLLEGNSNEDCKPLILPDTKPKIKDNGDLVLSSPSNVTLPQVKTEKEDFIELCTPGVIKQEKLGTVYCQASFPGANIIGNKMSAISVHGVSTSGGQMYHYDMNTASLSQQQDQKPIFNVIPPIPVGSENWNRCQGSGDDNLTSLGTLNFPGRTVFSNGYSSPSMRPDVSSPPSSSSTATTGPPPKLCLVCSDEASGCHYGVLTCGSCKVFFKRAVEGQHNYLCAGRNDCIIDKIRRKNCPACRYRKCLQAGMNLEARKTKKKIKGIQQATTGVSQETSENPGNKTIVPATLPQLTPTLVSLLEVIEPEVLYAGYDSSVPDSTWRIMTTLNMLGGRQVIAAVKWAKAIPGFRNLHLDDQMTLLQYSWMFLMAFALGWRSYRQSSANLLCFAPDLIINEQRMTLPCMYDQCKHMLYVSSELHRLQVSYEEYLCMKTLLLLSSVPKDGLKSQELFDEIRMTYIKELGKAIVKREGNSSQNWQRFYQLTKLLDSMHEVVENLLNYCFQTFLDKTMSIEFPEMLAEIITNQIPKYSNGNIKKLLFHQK

[3] = target: T1, Androgen receptor
[4] = target: T3, Progesterone receptor (Homo sapiens, UniProt P06401); assay: Agonistic activity against human progesterone receptor in T47D breast cancer cells; assay type: functional, cell-based
T3 sequence (P06401 whole entry): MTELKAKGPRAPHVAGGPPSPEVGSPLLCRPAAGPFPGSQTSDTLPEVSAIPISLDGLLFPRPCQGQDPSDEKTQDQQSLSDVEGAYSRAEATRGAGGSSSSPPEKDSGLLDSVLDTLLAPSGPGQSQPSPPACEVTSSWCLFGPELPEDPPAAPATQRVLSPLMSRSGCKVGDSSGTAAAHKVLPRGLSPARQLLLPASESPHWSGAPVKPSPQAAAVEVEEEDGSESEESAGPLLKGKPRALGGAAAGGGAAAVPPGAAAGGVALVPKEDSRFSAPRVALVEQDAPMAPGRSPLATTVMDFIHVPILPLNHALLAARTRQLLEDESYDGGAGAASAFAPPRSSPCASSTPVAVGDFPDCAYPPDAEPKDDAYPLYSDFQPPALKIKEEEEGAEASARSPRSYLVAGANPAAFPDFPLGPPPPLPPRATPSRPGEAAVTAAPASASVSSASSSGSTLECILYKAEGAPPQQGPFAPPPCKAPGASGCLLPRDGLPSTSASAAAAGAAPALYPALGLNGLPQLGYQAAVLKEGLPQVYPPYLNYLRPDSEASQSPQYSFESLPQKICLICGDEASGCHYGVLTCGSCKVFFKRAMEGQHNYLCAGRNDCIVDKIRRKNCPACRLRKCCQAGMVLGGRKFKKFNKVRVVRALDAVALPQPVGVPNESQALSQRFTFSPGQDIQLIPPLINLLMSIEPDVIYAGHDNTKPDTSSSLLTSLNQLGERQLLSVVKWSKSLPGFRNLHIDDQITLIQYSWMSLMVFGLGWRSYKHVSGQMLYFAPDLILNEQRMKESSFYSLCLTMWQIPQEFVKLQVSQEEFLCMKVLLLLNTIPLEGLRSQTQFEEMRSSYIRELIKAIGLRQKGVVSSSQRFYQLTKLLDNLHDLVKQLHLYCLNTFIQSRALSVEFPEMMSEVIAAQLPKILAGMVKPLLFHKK

[5] = organism: Homo sapiens; assay: Relative potency for human estrogen and progesterone receptors
[6] = target: T3, Progesterone receptor; assay: Agonistic activity against human progesterone receptor in CV-1 cells; assay type: functional, cell-based
[7] = target: T2, Glucocorticoid receptor; assay: Inhibition of Dexamethasone binding to human glucocorticoid receptor expressed in baculovirus […] cells
[8] = target: T4, Progesterone receptor (Homo sapiens) (UniProt P06401); assay: Percent agonistic effect towards human progesterone receptor in T47D breast cancer cells; assay type: functional, cell-based
T4 sequence (whole entry): T3 sequence (P06401 whole entry)

[9] = organism: Homo sapiens; assay: Relative potency for human glucocorticoid and progesterone receptors
[10] = target: T4, Progesterone receptor (Homo sapiens); assay: Percent agonistic effect towards human progesterone receptor in CV-1 cells; assay type: functional, cell-based
[11] = organism: Homo sapiens; assay: Relative potency for human mineralocorticoid and progesterone receptors
[12] = organism: Homo sapiens; assay: Relative potency for human androgen and progesterone receptors
[13] = target: T3, Progesterone receptor; assay: Binding affinity towards human progesterone receptor A isoform using progesterone as radioligand
[14] = target: T5, Estrogen receptor (Homo sapiens, UniProt Q92731+P03372); assay: Antagonistic efficacy against human estrogen receptor; assay type: functional
Outline: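 Cotransfection LUC reporter assay for hER. Antagonist efficacy is the % maximal inhibition of a standard agonist (estradiol is the reference agonist for hER) applied at its EC50.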

[15] = target: T5, Estrogen receptor

| SMILES | Ki [1] [nM] | IC50 [2] [nM] | IC50 [3] [nM] | EC50 [4] [nM] | Ratio [5] | EC50 [6] [nM] | Ki [7] [nM] | Efficacy [8] [%] | Ratio [9] | Efficacy [10] [%] | Ratio [11] | Ratio [12] | Ki [13] [nM] | Efficacy [14] [%] | IC50 [15] [nM] |
| --- | --- | --- | --- | --- | --- | --- | --- | --- | --- | --- | --- | --- | --- | --- | --- |
| CC1=CC(C)(C)Nc2ccc3c(c21)/C(=C/c1ccccc1N(C)C)Oc1ccc(F)cc1-3 | 819 | 320 | 1500 | 26 | > 1000 | 2.7 | 493 | 59 | 119 | 172 | > 1000 | 556 | 1.2 |  |  |
| CC1=CC(C)(C)Nc2ccc3c(c21)/C(=C/c1ccccc1C(C)C)Oc1ccc(F)cc1-3 |  |  |  | 54 |  | 4 |  | 43 |  | 156 |  |  | 1.9 |  |  |
| CC1=CC(C)(C)Nc2ccc3c(c21)/C(=C/c1cccc(F)c1)Oc1c(F)cccc1-3 |  |  |  | 18 |  | 2.7 |  | 51 |  | 170 |  |  | 5.5 |  |  |
| CC1=CC(C)(C)Nc2ccc3c(c21)/C(=C/c1ncccc1C)Oc1ccc(F)cc1-3 | > 1000 | 188 | 203 | 12 | > 1000 | 4.5 | 874 | 49 |  | 125 | > 1000 |  | 0.42 |  |  |
| CC1=CC(C)(C)Nc2ccc3c(c21)/C(=C/c1ccccc1Br)Oc1ccc(F)cc1-3 |  |  |  | 50 |  | 9 |  | 37 |  | 147 |  |  | 16.4 |  |  |
| COc1ccccc1/C=C1\Oc2ccc(F)cc2-c2ccc3c(c21)C(C)=CC(C)(C)N3 | 439 | 90 |  | 8 | > 1000 |  | 277 | 40 | 97 | 154 | > 1000 | > 1000 | 3.8 | 34 | 1885 |
| CC1=CC(C)(C)Nc2ccc3c(c21)/C(=C/c1ccccn1)Oc1ccc(F)cc1-3 |  |  |  | 44 |  | 15 |  | 40 |  | 50 |  |  | 9.2 |  |  |
| CC1=CC(C)(C)Nc2ccc3c(c21)/C(=C/c1ccccc1)Oc1ccc(F)cc1-3 | > 1000 | 2050 | 640 | 28 | > 1000 |  | 207 | 55 | 387 | 176 | > 1000 | 121 | 0.62 |  |  |
| CCCc1ccccc1/C=C1\Oc2ccc(F)cc2-c2ccc3c(c21)C(C)=CC(C)(C)N3 |  |  |  | 59 |  | 4.5 |  | 46 |  | 123 |  |  | 1.6 |  |  |
| CC1=CC(C)(C)Nc2ccc3c(c21)/C(=C/c1ccccc1OC(F)(F)F)Oc1ccc(F)cc1-3 |  |  |  | 190 |  | 11 |  | 56 |  | 136 |  |  | 6.4 |  |  |
| CC1=CC(C)(C)Nc2ccc3c(c21)/C(=C/c1ccccc1F)Oc1ccc(F)cc1-3 |  |  |  | 29 |  |  |  | 47 |  | 190 |  |  | 0.62 |  |  |
| CC1=CC(C)(C)Nc2ccc3c(c21)/C(=C/c1ccc(F)cc1)Oc1c(F)cccc1-3 |  |  |  | 8 |  | 4 |  | 36 |  | 175 |  |  | 0.71 |  |  |
| CC1=CC(C)(C)Nc2ccc3c(c21)/C(=C/c1ccccc1C=O)Oc1ccc(F)cc1-3 |  |  |  | 48 |  | 11 |  | 72 |  | 107 |  |  | 2.6 |  |  |
| CC1=CC(C)(C)Nc2ccc3c(c21)/C(=C/c1ccccc1C)Oc1ccc(F)cc1-3 | > 1000 | 650 | 820 | 19 | > 1000 | 3.6 | 236 | 49 | 181 | 178 | > 1000 | 228 | 0.55 |  |  |
| CC1=CC(C)(C)Nc2ccc3c(c21)/C(=C/c1ccccc1C#N)Oc1ccc(F)cc1-3 |  |  |  | 97 |  | 11 |  | 62 |  | 78 |  |  | 11.4 |  |  |
| CSc1ccccc1/C=C1\Oc2ccc(F)cc2-c2ccc3c(c21)C(C)=CC(C)(C)N3 | > 1000 | 860 |  | 41 | > 1000 | 6.2 | 386 | 53 | 139 | 132 | > 1000 | > 1000 | 0.59 |  |  |
| CC1=CC(C)(C)Nc2ccc3c(c21)/C(=C/c1ccccc1C)Oc1ccccc1-3 |  |  |  | 28 |  |  |  | 45 |  |  |  |  |  |  |  |
| CC1=CC(C)(C)Nc2ccc3c(c21)/C(=C/c1ccccc1C(F)(F)F)Oc1ccc(F)cc1-3 |  |  |  | 161 |  | 14 |  | 56 |  | 127 |  |  | 45.5 |  |  |
| CC1=CC(C)(C)Nc2ccc3c(c21)/C(=C/c1ccncc1)Oc1ccc(F)cc1-3 |  |  |  | 4.9 |  | 5.8 |  | 49 |  | 105 |  |  | 1.5 |  |  |
| CC1=CC(C)(C)Nc2ccc3c(c21)/C(=C/c1ccccc1Cl)Oc1ccc(F)cc1-3 |  |  |  |  |  |  |  |  |  | 146 |  |  | 22.4 |  |  |

From ChEMBL document CHEMBL1145087 (J Med Chem, 2003)
